Data as given in ChEMBL document CHEMBL4325822, “Discovery of a tetrazolyl β-carboline with in vitro and in vivo osteoprotective activity under estrogen-deficient conditions” (Medchemcomm, 2018).
Activity calls are given as the source filed them. No cut-off for these calls is given here.

Columns and labels:
Rattus norvegicus [1] = assay: Antiosteoporotic activity in Sprague-Dawley rat model of OVX-induced bone loss assessed as protection against microarchitectural deterioration by measuring trabecular separation at 5 mg/kg, po via gavage for 12 weeks by microcomputed tomographic analysis (reference value: 1.31 +/- 0.06 millimeter); type: functional
How it was run: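 Adult female Sprague-Dawley rats were ovariectomized and left 12 weeks to become osteopenic. They then received 12 weeks of once-daily oral gavage (1% gum acacia vehicle) or subcutaneous estradiol, five days a week. Femurs were collected at sacrifice and scanned by micro-CT for BMD and trabecular microarchitecture. Ten rats per group; mean ± SEM.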

Rattus norvegicus [2] = assay: Antiosteoporotic activity in Sprague-Dawley rat model of OVX-induced bone loss assessed as mineral apposition rate at 1 mg/kg, po via gavage for 12 weeks by microcomputed tomographic analysis (reference value: 0.169 +/- 0.004 umeter/day); type: functional
How it was run: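 Female Sprague-Dawley rats, 10-12 weeks old, ten per group, were ovariectomized and left 12 weeks for osteopenia. They were then dosed once daily by oral gavage for 12 weeks in 1% gum acacia vehicle. The estradiol arm received 100 µg·kg⁻¹ subcutaneously five days a week. Tetracycline and calcein were given intraperitoneally at 20 mg·kg⁻¹ each. Femur cross-sections (50 µm) were imaged by fluorescence microscopy for MAR and BFR.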

[3] = Toxicity in Sprague-Dawley rat model of OVX-induced bone loss assessed as luminal epithelial height at 5 mg/kg, po via gavage for 12 weeks (reference value: 27.29 +/- 0.96 umeter); type: organism-based; conditions: in vivo, 2016 h
[4] = Antioxidant activity assessed as SNP-induced nitric oxide free radical scavenging activity at 500 ug/ml after 150 mins by Griess reagent based method relative to control; type: functional
How it was run: (§1)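 Serial dilutions (1000 to 1.95 µg·ml⁻¹) were mixed with sodium nitroprusside (10 mM) and incubated 150 min. An equal volume of Griess reagent was added, and absorbance was read at 546 nm. Percentage scavenging was calculated relative to the control without compound.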

[5] = Toxicity in Sprague-Dawley rat model of OVX-induced bone loss assessed as uterine weight at 1 mg/kg, po via gavage for 12 weeks (reference value: 0.12 +/- 0.02 g); type: organism-based; conditions: in vivo, 2016 h
[6] = Toxicity in Sprague-Dawley rat model of OVX-induced bone loss assessed as luminal area at 5 mg/kg, po via gavage for 12 weeks (reference value: 0.01 +/- 0.0004 mm2); type: organism-based; conditions: in vivo, 2016 h
Rattus norvegicus [7] = assay: Upregulation of Runx2 mRNA expression in femur bone of Sprague-Dawley rat model of OVX-induced bone loss at 1 to 5 mg/kg, po via gavage for 12 weeks by qPCR analysis; type: functional, organism-based
How it was run: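 Ovariectomized female SD rats, osteopenic after 12 weeks, dosed orally once daily for 12 weeks (1.0 or 5.0 mg·kg⁻¹·day⁻¹, 1% gum acacia vehicle); sham and OVX vehicle groups included. Femurs collected at sacrifice for qRT-PCR, analysed by the ΔΔCT method.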

[8] = Induction of osteoblast differentiation in Sprague-Dawley rat calvarial osteoblasts assessed as alkaline phosphatase activity after 48 hrs using PNPP as substrate by spectrophotometric method; type: functional, cell-based; conditions: Rattus norvegicus, Sprague-Dawley, Calvarial osteoblast, 48 h; read-out: EC50
How it was run: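 Calvarial osteoblasts at 2 × 10³ cells/well. Treated 48 h with varied concentrations in differentiation medium (5% charcoal-treated FBS, 10 mM β-glycerophosphate, 50 µg·mL⁻¹ ascorbic acid). Total ALP read with PNPP substrate at 405 nm. Cell-free wells check for compound interference with substrate or absorbance.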

Rattus norvegicus [9] = assay: Antiosteoporotic activity in Sprague-Dawley rat model of OVX-induced bone loss assessed as increase in femoral bone strength by measuring stiffness at 1 mg/kg, po via gavage for 12 weeks by 3 point bending test (reference value: 122.07 +/- 12.18 N/mm); type: functional
[10] = Toxicity in Sprague-Dawley rat model of OVX-induced bone loss assessed as total uterine area at 1 mg/kg, po via gavage for 12 weeks (reference value: 0.11 +/- 0.003 mm2); type: organism-based; conditions: in vivo, 2016 h
[11] = target: I-kappa-B kinase (Rattus norvegicus) (UniProt Q9QY78+G3V926+Q6TMG5); assay: Inhibition of IKK in Sprague-Dawley rat calvarial osteoblasts assessed as reduction in TNFalpha-induced NFkB nuclear translocation at 100 pM after 24 hrs by immunofluorescence assay; type: cell-based; conditions: Calvarial osteoblast
How it was run: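 Primary rat osteoblasts on chamber slides given TNFα (10 ng·ml⁻¹) for 24 h, with or without treatment. Then 4% PFA fixation, 0.1% Triton X-100, anti-NF-κB overnight, and Cy3 anti-rabbit secondary. Fluorescence imaged at excitation 552 nm, emission 570 nm.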

[12] = Increase in OCN mRNA expression in Sprague-Dawley rat calvarial osteoblasts at 100 pM by RT-PCR method relative to control; type: functional, Calvarial osteoblast
How it was run: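 Primary calvarial osteoblasts were lysed in TRIzol after treatment, and total RNA was extracted. Transcripts were quantified by real-time PCR using the comparative CT (ΔΔCT) method.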

[13] = Antioxidant activity assessed as SNP-induced nitric oxide free radical scavenging activity at lower concentration after 150 mins by Griess reagent based method relative to control; type: functional; how it was run: as §1

Question: For CCOC(=O)c1cc2c([nH]c3ccccc32)c(C(c2nnnn2C(C)(C)C)N2CCN(C)CC2)n1 (stereo not drawn), which Activity (Rattus norvegicus [1]) is on record?
Answer: Its Activity is 0.87 mm.

Question: What about the Activity (Rattus norvegicus [2]) of the same molecule?
Answer: Its Activity is 1.062 micrometer/day.

Question: What about the Activity [3] of the same molecule?
Answer: The Activity was 3.61 um.

Question: What about the Activity [4] of the same molecule?
Answer: Its Activity is 31.4%.

Question: And the Activity [5]?
Answer: Its Activity is 0.13 g.

Question: And the Activity [6]?
Answer: Its Activity is 0.012 mm2.

Question: What about the Activity (Rattus norvegicus [7]) of the same molecule?
Answer: The Activity was “Active”.

Question: What about the EC50 [8] of the same molecule?
Answer: The EC50 was 900 nM.

Question: What about the Activity (Rattus norvegicus [9]) of the same molecule?
Answer: The Activity was 151.3 N/mm.

Question: And the Activity [10]?
Answer: Its Activity is 0.14 mm2.

Question: And the inhibition [11]?
Answer: Its inhibition is “Active”.

Question: And the “fold change (FC)” value [12]?
Answer: The value was 1.8 - 4.6.

Question: What about the Activity [13] of the same molecule?
Answer: The Activity was 4.07%.
